Source: PubChem BioAssay (several laboratories)
An excerpt weighted towards active compounds, which were near 9.6% of everything screened.
PMI act = phosphomannose isomerase (human) activation. P34949. purified human PMI, coupled resazurin fluorescence, 20 min; active compounds read high; 1 = vehicle control, 0 substrate-free wells. activation factor at 20 µM. 190,000 compounds, 0.005% hits. AID 1214;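 active = activation factor of 2 or more at 20 µM, relative to plate controls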
Target sequence (P34949 whole entry, looked up): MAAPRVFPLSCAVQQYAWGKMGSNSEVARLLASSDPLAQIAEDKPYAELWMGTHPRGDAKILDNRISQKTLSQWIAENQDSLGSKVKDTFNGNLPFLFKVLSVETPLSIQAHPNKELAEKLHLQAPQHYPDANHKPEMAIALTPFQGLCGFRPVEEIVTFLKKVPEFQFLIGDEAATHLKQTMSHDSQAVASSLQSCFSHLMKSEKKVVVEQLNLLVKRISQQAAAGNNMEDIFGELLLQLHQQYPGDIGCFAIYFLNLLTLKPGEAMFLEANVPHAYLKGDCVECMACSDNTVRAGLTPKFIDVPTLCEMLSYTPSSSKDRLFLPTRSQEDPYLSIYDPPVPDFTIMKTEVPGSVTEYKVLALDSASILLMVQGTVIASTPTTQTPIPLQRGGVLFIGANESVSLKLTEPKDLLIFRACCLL
PTEN del growth = growth suppressors of cells with PTEN tumor suppressor deletion; viability, % at 10 µM; 140,000 compounds, 1.2% hits; AID 827; HCT116 PTEN-null viability, CellTiter-Glo, 60 h; active compounds read low;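 active = viability at or below a set limit, 4 SD under the median of all tested compounds, cut at about 3.7% in these data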;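 note: PTEN knockout HCT116 line with beta catenin targeted HCT116 as companion control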
L major viab = reduces viability of Leishmania major promastigotes; resazurin fluorescence viability; inhibition, % at 10 µM; 200,000 compounds, 9% hits; AID 1063; in the data active = inhibition above about 50%;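 note: promastigotes grown with compound for 44 hours at 28 °C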
bCat KO growth = beta-catenin-lacking colon tumor cell growth suppression | viability, % at 10 µM | 140,000 compounds, 1.5% hits | HCT116 beta-catenin knockout viability, CellTiter-Glo, 60 h; active compounds read low;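 active = viability at or under a set limit, the compound median less 4 SD, cut at about 6% in these data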;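 note: 0% = Hyamine 1622 control at 20 µM and 100% = untreated cell control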
PMI act satM6P = increases human PMI activity with near-saturating mannose 6-phosphate. P34949. coupled PMI enzyme assay, resazurin fluorescence, 20 min; active compounds read high; 1 = untreated enzyme, 0 = substrate-free blank. activation factor at 20 µM. 190,000 compounds, 0.34% hits. AID 1216;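 active = activation factor of 2 or more at 20 µM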
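Technique: Diaphorase-driven resazurin-to-resorufin fluorescence, excitation 544, emission 590 nm | Assay system: Human PMI in coupled enzyme assay | Times: Enzyme reaction with compound 20 min at room temperature | Medium: HEPES-buffered pH 7.4 with magnesium and detergent | Reagent: Mannose-6-phosphate 1.0 mM (near-saturating) plus 0.22 mM NADP+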
Starred values were filed as active, the others as inactive; nt = no result shown.

SMILES | PMI act | PTEN del growth | L major viab | bCat KO growth | PMI act satM6P
CN=C1NN=C(c2cc(C)n(-c3ccc(Cl)cc3)c2C)CS1 | 1.4 | nt | 4.3 | nt | 1.4
CCCn1c(SC(C(=O)Nc2cccc(OC)c2)c2ccccc2)nc2ccccc2c1=O (stereo not given) | 0.9 | 54.2 | 4.3 | 57.4 | 1
CC1CC(C)CN(C(=S)Nc2ccc(SC(F)F)cc2)C1 (stereo not given) | 0.9 | 79.9 | 72.7* | 84.5 | 1
CN(C)S(=O)(=O)c1ccc(N2CCCC2)c(C(=O)Nc2nc3c(ccc4ccccc43)s2)c1 | 0.9 | 78.0 | 96.6* | 86.5 | 0.8
CCCCn1c(SCC(=O)Nc2ccc3c(c2)CCC3)nc2ccccc2c1=O | 1 | 80.5 | 68.5* | 87.4 | 1
COc1ccc2c(-c3ccccc3)cc(=O)[nH]c2c1 | 0.9 | 99.5 | 7.2 | 85.8 | 0.9
COc1ccc2[nH]c(=O)c(CN(Cc3cccs3)C(=S)Nc3ccccc3)cc2c1 | 0.8 | 54.7 | 98.0* | 71.7 | 0.9
CC(C(=O)NC1CCCC1)N1CCN(Cc2ccccc2)CC1 (stereo not given) | 1.1 | nt | 72.5* | nt | 1
CCOc1ccccc1NC(=O)CCn1cccc1 | 1 | nt | 0.1 | nt | 1
CC(C)c1ccc(OCC(O)CN2CCN(c3ccccc3)CC2)cc1 (stereo not given) | 0.9 | 89.1 | 86.5* | 97.5 | 1
Cc1oc(-c2cccs2)nc1CN1CCN(CC(C)C)C(CCO)C1 (stereo not given) | 0.8 | nt | 1.6 | nt | 0.9
COc1ccc(C(=O)OCC(=O)c2ccccc2)cc1S(=O)(=O)N1CCOCC1 | 0.9 | 100.8 | 0.5 | 95.7 | 0.9
COc1ccccc1NC(=S)N(CCCN1CCOCC1)Cc1cn(C)c2ccccc12 | 0.9 | 77.0 | 67.5* | 73.1 | 1
Cc1ccc(C)c(NC(=O)CSc2nnc(-c3ccccc3)o2)c1 | 0.9 | 99.0 | -8.1 | 97.8 | 1
O=C(Nc1nnc(-c2ccc(Cl)cc2)o1)c1ccc(N2C(=O)CCC2=O)cc1 | 1.2 | 81.9 | 65.7* | 75.0 | 1.2
Cc1ccccc1C(OCCN(C)C)c1ccccc1 (stereo not given) | 1.1 | 87.1 | 3.3 | 89.4 | 1.1
CCC(CC)C(=O)NCc1ccc(OC)cc1 | 1 | nt | 9.8 | nt | 1
Cc1ccc(S(=O)(=O)n2[nH]c(=O)c(CCO)c2C)cc1 | 1 | nt | -4.5 | nt | 1.1
O=C(CNC(c1ccccc1)c1ccccc1)Nc1c(F)cccc1F | 1 | 95.5 | 9.7 | 92.1 | 0.9
COCCNC(=O)C(=O)NNS(=O)(=O)c1ccc2ccccc2c1 | 0.9 | nt | -3.3 | nt | 1
CCc1ccc(Nc2nnc(SCC(=O)Nc3sccc3C(N)=O)s2)cc1 | 0.9 | 77.2 | 98.1* | 86.0 | 0.9
CCN(CC)CC#CCC(C)(c1ccccc1)c1ccccc1 | 0.9 | 10.0 | 94.4* | 10.0 | 1
COc1ccc(C(=O)CSc2nnc(CN3CCCC3)n2-c2ccc(F)cc2)c(OC)c1 | 1 | 87.2 | 80.2* | 85.5 | 1.1
Nn1c(SCC(=O)NC2CCCc3ccccc32)nnc1-c1cccs1 (stereo not given) | 0.9 | 79.9 | -3.8 | 79.6 | 1
O=C(O)c1ccc2c(c1)-c1nc3ccccc3n1C2=O | 0.9 | 101.4 | -3.7 | 95.9 | 1
SMILES | PMI act | PTEN del growth | L major viab | bCat KO growth | PMI act satM6P
COc1ccc(-n2c(=O)c(CCC(=O)N(C)Cc3ccccc3C)nc3ccccc32)cc1 | 1 | nt | 65.9* | nt | 0.9
N#Cc1c(N)nc2c3c(sc(=N)c2c1N)NC(=O)CC3c1ccccc1 (stereo not given) | 0.8 | 79.9 | 8.3 | 88.2 | 0.9
Cc1cc(C)n2nc(S(=O)(=O)NC3CCCCC3)nc2n1 | 0.9 | 100.6 | -3.4 | 99.5 | 0.9
CCCCc1ccc(-n2nnnc2SCC(=O)Nc2cc(OC)c([N+](=O)[O-])cc2C)cc1 | 0.9 | 79.5 | -3.5 | 86.8 | 0.9
COc1ccc(C(=O)Nc2ccccc2C(=O)NC(Cc2ccc(O)cc2)C(=O)NNC(=O)c2ccncc2)cc1 (stereo not given) | 1 | nt | -3.5 | nt | 1
Cc1nn(C)cc1C1C2=C(CC(C)(C)CC2=O)OC2=C1C(=O)CC(C)(C)C2 | 1.2 | 100.5 | -6.9 | 96.3 | 1.1
CCn1c(SCC(=O)Nc2cc(C)on2)nnc1-c1ccc(OC)cc1 | 0.9 | nt | -10.4 | nt | 0.9
CCC(C)n1c(-c2cccs2)nc2nc3ccccc3nc21 (stereo not given) | 0.8 | 77.5 | 67.0* | 79.8 | 0.8
COc1ccc(CNCC(O)COc2cccc3c2OC(C)(C)C3)cc1 (stereo not given) | 1 | nt | 86.1* | nt | 1
CCCC(=O)NC(=S)Nc1ccc(S(=O)(=O)Nc2ccc(OCC)cc2)cc1 | 0.8 | 82.5 | -2.4 | 75.3 | 0.9
Cc1ccc(C(=O)N/C(=C\c2ccc(C(C)C)cc2)C(=O)NCCCN2CCOCC2)cc1 | 1 | 91.5 | 66.5* | 86.0 | 1.1
c1ccc(-c2ccccc2-n2cnnn2)cc1 | 1.1 | 94.4 | -6.2 | 98.5 | 0.9
CN1C/C(=C/c2ccsc2)C(=O)/C(=C/c2ccsc2)C1 | 1.1 | 3.1* | 100.4* | 3.5* | 1.2
O=C(NC1CCCCC1)C(c1cccnc1)N(C(=O)CCl)c1cccc(Cl)c1 (stereo not given) | 1 | 3.1* | 99.8* | 3.9* | 1.1
CCC(=O)NC(c1ccc([N+](=O)[O-])cc1)c1c(O)ccc2ccccc12 (stereo not given) | 0.8 | 92.5 | 69.3* | 81.1 | 0.9
COC(=O)c1cncc(O)c1 | 0.9 | 103.2 | -6.6 | 97.8 | 1
COC(=O)c1cc(CSc2nnc(NC3CCCCC3)s2)oc1C | 0.8 | 72.2 | 4.8 | 62.8 | 0.9
CCOc1ccc2c(c1)C(=NNC(=O)c1ccncc1)c1cc(OCC)ccc1-2 | 0.8 | 2.4* | 99.6* | 3.7* | 0.8
COc1cc(/C=C(\C#N)C(=O)NC2CCCCC2C)ccc1OS(=O)(=O)c1ccc(C)cc1 (stereo not given) | 0.8 | 1.0* | 100.1* | 0.8* | 0.9
c1ccc(-c2noc(CC3CCCCC3)n2)nc1 | 1 | nt | 3.6 | nt | 1
COc1c(Cl)cc(Cl)cc1C(=O)Nc1ccc(NC(C)=O)cc1 | 0.9 | nt | 59.5* | nt | 0.9
CCn1c(CCNC(=O)c2ccc(Cl)c(Cl)c2)nnc1SCCOc1ccc(OC)cc1 | 0.9 | 63.9 | -3.8 | 64.7 | 0.9
CCNC(=O)CC1C(=O)N(CC)C(=S)N1NC(=O)c1cccnc1 (stereo not given) | 1.1 | nt | -1.3 | nt | 1
CCOc1ccc2nc(NC(=O)c3ccc(OCC4CCCO4)cc3)sc2c1 (stereo not given) | 0.8 | 58.3 | 85.7* | 67.0 | 0.8
COc1ccc(OC)c(/C=C2\SC(=S)N(Cc3cccnc3)C2=O)c1 | 1 | 16.2 | 81.8* | 8.9 | 1
Cc1cc(C)c2c(=O)n(CC(=O)N3CCC(Cc4ccccc4)CC3)sc2n1 | 0.8 | 9.2 | 78.2* | 1.4* | 0.8
Cn1c(=O)c2c(nc(N/N=C/c3ccc(OC(=O)c4ccco4)cc3)n2Cc2ccc(F)cc2)n(C)c1=O | 1.3 | 48.5 | 15.1 | 59.4 | 1.5
